Reference: ChEMBL document CHEMBL3044755, “5-Methyl-1,2,3-thiadiazoles synthesized via ugi reaction and their fungicidal and antiviral activities” (J Agric Food Chem, 2010)

Tests used:
[1] = test system: Phytophthora infestans; test: Fungicidal activity against Phytophthora infestans at 50 ug/ml by growth inhibition method; format: functional; details: read-out: GI
In short: (§1)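 Mycelial growth inhibition on potato dextrose agar. The panel covered Alternaria solani, Botrytis cinerea, Cercospora arachidicola, C. beticola, Colletotrichum lagenarium, Fusarium oxysporum, Gibberella zeae, Puccinia triticina, Phytophthora infestans, Physalospora piricola, Pellicularia sasakii and Rhizoctonia solani.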

[2] = test system: Nicotiana tabacum; test: Induction of systemic acquired resistance activity in TMV infected-Nicotiana tabacum (tobacco) leaves at 100 ug/ml; format: functional
In short: (§2)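 Tobacco/TMV system used for systemic acquired resistance induction. Inhibition ratio calculated from mean lesion numbers on inoculated leaves relative to corresponding control. Tiadinil and ribavirin run as controls.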

[3] = test system: Puccinia triticina; test: Fungicidal activity against Puccinia triticina at 50 ug/ml by growth inhibition method; format: functional; details: read-out: GI; in short: as §1
[4] = test system: Tobacco mosaic virus; test: In vivo antiviral activity against Tobacco mosaic virus (TMV) infected tobacco leaves assessed as inactivation effect at 100 ug/ml co-treated with virus for 30 min before inoculation onto leaves measured at 2-3 days after viral challenge; format: functional
In short: (§3)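 TMV (5.88 10-2 μg/mL) mixed with equal volume of compound solution for 30 min, then rubbed onto upper three leaves of six-leaf tobacco; solvent on lower three leaves as control. Lesions counted 2-3 days later, three repetitions. Inhibition (%) = (CK − A)/CK × 100 from mean lesion counts.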

[5] = test system: Tobacco mosaic virus; test: In vivo antiviral activity against Tobacco mosaic virus (TMV) infected tobacco leaves assessed as curative effect at 100 ug/ml treated after viral inoculation measured at 2-3 days after viral challenge; format: functional
In short: (§4)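 Curative test: whole six-leaf tobacco leaves rubbed with TMV (5.88 10-2 μg/mL), dried in greenhouse, then compound smeared on upper three leaves and solvent on lower three as control. Local lesions scored 2-3 days after inoculation, three repetitions. Inhibition (%) = (CK − A)/CK × 100 on mean lesion numbers.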

[6] = test system: Botryosphaeria berengeriana; test: Fungicidal activity against Botryosphaeria berengeriana at 50 ug/ml by growth inhibition method; format: functional; details: read-out: GI; in short: as §1
[7] = test system: Nicotiana tabacum; test: Phytotoxicity against Nicotiana tabacum (tobacco) plant; format: organism-based; details: in vivo
[8] = test system: Tobacco mosaic virus; test: In vitro antiviral activity against Tobacco mosaic virus (TMV) infected tobacco leaves at 100 ug/ml; format: functional
[9] = test system: Cercospora beticola; test: Fungicidal activity against Cercospora beticola at 50 ug/ml by growth inhibition method; format: functional; details: read-out: GI; in short: as §1
[10] = test system: Tobacco mosaic virus; test: In vivo antiviral activity against Tobacco mosaic virus (TMV) infected tobacco leaves assessed as inactivation effect at 500 ug/ml co-treated with virus for 30 min before inoculation onto leaves measured at 2-3 days after viral challenge; format: functional; in short: as §3
[11] = test system: Tobacco mosaic virus; test: In vivo antiviral activity against Tobacco mosaic virus (TMV) infected tobacco leaves assessed as protective effect at 100 ug/ml treated 12 hr before viral inoculation measured at 2-3 days after viral challenge; format: functional
In short: (§5)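 Six-leaf tobacco; compound solution smeared over whole leaves, dried in greenhouse, then after 12 h TMV (5.88 10-2 μg/mL) rubbed onto upper three leaves, with solvent on lower three leaves as control. Local lesions counted 2-3 days post-inoculation, three repetitions. Inhibition (%) = (CK − A)/CK × 100 from mean lesion numbers.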

[12] = test system: Thanatephorus cucumeris; test: Fungicidal activity against Thanatephorus cucumeris at 50 ug/ml by growth inhibition method; format: functional; details: read-out: GI; in short: as §1
[13] = test system: Tobacco mosaic virus; test: In vivo antiviral activity against Tobacco mosaic virus (TMV) infected tobacco leaves assessed as protective effect at 500 ug/ml treated 12 hr before viral inoculation measured at 2-3 days after viral challenge; format: functional; in short: as §5
[14] = test system: Tobacco mosaic virus; test: In vivo antiviral activity against Tobacco mosaic virus (TMV) infected tobacco leaves assessed as curative effect at 500 ug/ml treated after viral inoculation measured at 2-3 days after viral challenge; format: functional; in short: as §4
[15] = test system: Mycosphaerella arachidis; test: Fungicidal activity against Mycosphaerella arachidis at 50 ug/ml by growth inhibition method; format: functional; details: read-out: GI; in short: as §1
[16] = test system: Nicotiana tabacum; test: Induction of systemic acquired resistance activity in TMV infected-Nicotiana tabacum (tobacco) leaves at 50 ug/ml; format: functional; in short: as §2
[17] = test system: Colletotrichum lagenaria; test: Fungicidal activity against Colletotrichum lagenaria at 50 ug/ml by growth inhibition method; format: functional; details: read-out: GI; in short: as §1
[18] = test system: Alternaria solani; test: Fungicidal activity against Alternaria solani at 50 ug/ml by growth inhibition method; format: functional; details: read-out: GI; in short: as §1
[19] = test system: Rhizoctonia solani; test: Fungicidal activity against Rhizoctonia solani at 50 ug/ml by growth inhibition method; format: functional; details: read-out: GI; in short: as §1
[20] = test system: Fusarium graminearum; test: Fungicidal activity against Fusarium graminearum at 50 ug/ml by growth inhibition method; format: functional; details: read-out: GI; in short: as §1
[21] = test system: Tobacco mosaic virus; test: In vitro antiviral activity against Tobacco mosaic virus (TMV) infected tobacco leaves at 500 ug/ml; format: functional
[22] = test system: Botrytis cinerea; test: Fungicidal activity against Botryotinia fuckeliana at 50 ug/ml by growth inhibition method; format: functional; details: read-out: GI; in short: as §1
[23] = test system: Fusarium oxysporum; test: Fungicidal activity against Fusarium oxysporum at 50 ug/ml by growth inhibition method; format: functional; details: read-out: GI; in short: as §1
[24] = test system: Tobacco mosaic virus; test: In vitro antiviral activity against Tobacco mosaic virus (TMV) infected tobacco leaves at 200 ug/ml; format: functional

Structure (SMILES) | inhibition of growth at 50 µg/mL [1] | Activity [2] | Activity [4] | Activity [5] | inhibition of growth at 50 µg/mL [6] | Activity [7] | inhibition at 100 µg/mL [8] | inhibition of growth at 50 µg/mL [9] | Activity [10] | Activity [11] | inhibition of growth at 50 µg/mL [12] | Activity [13] | Activity [14] | inhibition of growth at 50 µg/mL [15] | Activity [16] | inhibition of growth at 50 µg/mL [17] | inhibition of growth at 50 µg/mL [18] | inhibition of growth at 50 µg/mL [19] | inhibition of growth at 50 µg/mL [20] | inhibition at 500 µg/mL [21] | other results
Cc1ccc(N(C(=O)c2nnsc2C)C(C(=O)NC2CCCCC2)c2cccc(Cl)c2)cc1F (stereo not drawn) | 44% | 22% | 69% | 0% | 8% | Non-toxic | 14% | 25% | 79% | 29% | 0% | 67% | 40% | 27% | 30% | 0% | 25% | 39% | 27% | 18% | inhibition of growth at 50 µg/mL [3]: 14%
Cc1ccc(N(C(=O)c2nnsc2C)C(C(=O)NC2CCCCC2)c2ccc(F)cc2)cc1F (stereo not drawn) | 25% | 41% | 69% | 20% | 0% | Non-toxic | 24% | 0% | 79% | 6% | 87% | 17% | 52% | 9% | 41% | 14% | 0% | 2% | 0% | 44% | inhibition of growth at 50 µg/mL [3]: 0%
Cc1cccc(C(C(=O)NC2CCCCC2)N(C(=O)c2nnsc2C)c2ccc(C)c(F)c2)c1 (stereo not drawn) | 1% | 54% | 38% | 29% | 0% | Non-toxic | 44% | 25% | 69% | 10% | 0% | 8% | 38% | 0% | 40% | 0% | 6% | 37% | 36% | 29% | inhibition of growth at 50 µg/mL [3]: 0%
Cc1ccc(N(C(=O)c2nnsc2C)C(C(=O)NC(C)C)c2ccccc2F)cc1F (stereo not drawn) | 44% | 7% | 73% | 47% | 0% | Non-toxic | 16% | 13% | 74% | 27% | 0% | 60% | 60% | 0% | 59% | 14% | 38% | 15% | 27% | 46% | inhibition of growth at 50 µg/mL [3]: 0%
Cc1ccc(N(C(=O)c2nnsc2C)C(C(=O)NC(C)C)c2ccccc2C(F)(F)F)cc1F (stereo not drawn) | 44% | 60% | 67% | 32% | 0% | Non-toxic | 57% | 13% | 65% | 5% | 15% | 44% | 44% | 9% | 30% | 36% | 13% | 17% | 27% | 71% | inhibition of growth at 50 µg/mL [3]: 0%
Cc1ccc(N(C(=O)c2nnsc2C)C(C(=O)NC(C)C)c2ccc(O)cc2)cc1F (stereo not drawn) | 0% | 7% | 51% | 28% | 0% | Non-toxic | 26% | 0% | 72% | 71% | 4% | 76% | 55% | 0% | 36% | 0% | 0% | 0% | 0% | 35% | inhibition of growth at 50 µg/mL [3]: 0%
Cc1ccc(N(C(=O)c2nnsc2C)C(C(=O)NC(C)C)c2ccccc2C)cc1Cl (stereo not drawn) | 10% | 0% | 23% | 21% | 31% | Non-toxic |  | 17% | 50% | 13% | 69% | 38% | 42% | 21% | 37% | 10% | 40% |  | 37% | 12% | inhibition of growth at 50 µg/mL [22]: 76%; inhibition of growth at 50 µg/mL [23]: 19%; inhibition at 200 µg/mL [24]: 58%
Cc1ccc(N(C(=O)c2nnsc2C)C(C(=O)NC(C)C)c2ccc([N+](=O)[O-])cc2)cc1F (stereo not drawn) | 13% | 7% | 65% | 0% | 0% | Non-toxic | 9% | 25% | 62% | 26% | 22% | 27% | 17% | 27% | 66% | 0% | 0% | 17% | 0% | 25% | inhibition of growth at 50 µg/mL [3]: 0%
Cc1ccc(NC(=O)c2snnc2C)cc1Cl [TIADINIL] | 46% | 52% | 42% | 46% | 74% | Non-toxic | 25% | 40% | 59% | 57% | 46% | 75% | 58% | 18% | 50% |  |  | 1% | 36% | 48% | inhibition of growth at 50 µg/mL [22]: 67%; inhibition of growth at 50 µg/mL [23]: 48%
